DSG3 Ab inh – blocks pemphigus antibody binding to human desmoglein-3; AID 588358; 310,000 compounds, 0.48% hits; DSG3-coupled beads, scFv-anti-DSG3-GFP binding, flow cytometry; stronger effect = lower value; P32926; binding (percent of control), % at 10 µM;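 active means binding more than 3 SD below its plate's average and above zero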
Runt-SMMHC FRET – inhibitors of human RUNX1 Runt domain binding to CBFb-SMMHC; Q01196+Q13951; inhibition, % at 20 µM; AID 1434; 220,000 compounds, 0.74% hits; Cerulean-Runt/Venus-CBFb-SMMHC FRET ratio 530/480, 1 h;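 active means mean inhibition across duplicate retests at 20 µM reaching about 50%, limit read from the data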;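 further: inhibitors lower the FRET ratio by blocking Runt binding to CBFb-SMMHC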
Hck Nef HTS – inhibitors of human Hck kinase activated by Nef | P08631 | Recombinant Hck-YEEI plus Nef, Z-Lyte FRET kinase assay | inhibition, % at 20 µM | 220,000 compounds, 0.68% hits | AID 463187;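 active means Hck-Nef kinase inhibition above about 50%, limit read from the data; inactive means inhibition below that limit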
Target sequence (P08631 whole entry, looked up): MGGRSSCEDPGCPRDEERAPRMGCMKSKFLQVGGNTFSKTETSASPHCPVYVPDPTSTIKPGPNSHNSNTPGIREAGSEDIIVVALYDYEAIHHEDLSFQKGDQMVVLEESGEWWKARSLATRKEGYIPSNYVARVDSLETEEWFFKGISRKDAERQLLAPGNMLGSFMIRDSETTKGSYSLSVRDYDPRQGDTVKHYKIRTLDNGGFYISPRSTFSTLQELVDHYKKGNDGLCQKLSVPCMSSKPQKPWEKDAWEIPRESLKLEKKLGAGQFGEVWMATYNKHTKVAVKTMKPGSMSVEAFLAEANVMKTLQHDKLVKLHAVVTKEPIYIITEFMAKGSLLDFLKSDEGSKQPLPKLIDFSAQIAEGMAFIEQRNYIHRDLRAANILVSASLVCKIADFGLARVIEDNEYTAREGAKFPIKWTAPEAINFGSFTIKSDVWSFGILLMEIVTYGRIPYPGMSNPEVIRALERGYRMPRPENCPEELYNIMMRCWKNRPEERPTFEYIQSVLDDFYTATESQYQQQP
pCIP destab – p/CIP protein destabilization | F442A p/CIP-EGFP cells, EGFP fluorescence, 16 h | decrease of EGFP signal, % at 10 µM | 290,000 compounds, 0.01% hits | AID 1984;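 active means EGFP signal decrease of at least 30% at 10 µM or well 3 SD below plate mean, unless failing retest; inactive means the rest, including hits failing retest or dose response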
Runt-CBFb FRET – inhibitors of human RUNX1 Runt domain binding to CBFb; 220,000 compounds, 0.46% hits; inhibition, % at 20 µM; Q01196+Q13951; Cerulean-Runt/Venus-CBFb FRET ratio 530/480, 1 h;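 active means inhibition over about 50% at 20 µM in the single-dose screen, limit read from the data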
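Assay system: Cerulean-Runt domain fusion protein, energy donor; Signal: fluorescence energy transfer, 422 nm excitation, 530/480 nm emission; Timing: 1 h compound exposure, room temperature; Control set: unlabeled CBFb; Medium: Tris buffer pH 7.5 with salts and BSA; Compound: single test concentration of 20 µM, 1% DMSO final; Probe or stimulus: Venus-CBFb 100 nM.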
RanGTP-Imp inh – inhibitors of RanGTP-importin-beta interaction, primary screen, biochemical, FRET, CFP-Ran, YFP-importin-beta, homogeneous. inhibition, % (concentration not given with the values). cell-free CFP-Ran/YFP-importin-beta FRET ratio. 300,000 compounds, 1.1% hits. AID 2216;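 active means more than half of the replicate wells show a fall in the fluorescence ratio signal beyond about 16%, limit read from the data, passing the limit was not always enough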
A number is an active result. In the library only some 2.1% were active in any assay of this set; here they are far more common.

For Cc1ccc(-n2c(=O)c3cc4c(=O)n(-c5ccc(C)c(C)c5)c(=O)c4c(C(=O)c4ccc(C(=O)O)cc4)c3c2=O)cc1C the results were DSG3 Ab inh inactive, Runt-SMMHC FRET inactive, Hck Nef HTS 92.4, pCIP destab inactive, Runt-CBFb FRET inactive and RanGTP-Imp inh inactive.
CCCCOc1ccc(C2OC34CCCCC3C(C#N)(C#N)C2(C#N)C(=N)O4)cc1 (configuration not stated) was read as DSG3 Ab inh inactive, Runt-SMMHC FRET inactive, Hck Nef HTS inactive, pCIP destab inactive, Runt-CBFb FRET inactive and RanGTP-Imp inh inactive.
`COC(=O)CC1COc2ccccc2N1C(=O)c1ccc(Cl)cc1` (configuration not stated) gave DSG3 Ab inh inactive, Runt-SMMHC FRET inactive, Hck Nef HTS inactive, pCIP destab inactive, Runt-CBFb FRET inactive and RanGTP-Imp inh 179.
CCS(=O)(=O)C1=NN2C(=N)/C(=C\c3ccc(OC(=O)c4ccco4)c(Br)c3)C(=O)N=C2S1 was read as pCIP destab inactive and RanGTP-Imp inh inactive.
Screening CC(C)n1cnc2c(NCc3ccccc3)nc(NCc3ccccc3)nc21 returned DSG3 Ab inh inactive, Runt-SMMHC FRET inactive, Hck Nef HTS inactive, pCIP destab inactive, Runt-CBFb FRET inactive and RanGTP-Imp inh inactive.
For CCOc1ccc(C2OC34CCCCC3C(C#N)(C#N)C2(C#N)C(=N)O4)cc1OC (configuration not stated) the results were Runt-SMMHC FRET inactive, Hck Nef HTS inactive, pCIP destab inactive, Runt-CBFb FRET inactive and RanGTP-Imp inh 45.
`Cc1cc(/C=C2\SC(=S)N(C)C2=O)c(C)n1-c1ccc(O)cc1` gave DSG3 Ab inh inactive, Runt-SMMHC FRET inactive, Hck Nef HTS inactive, pCIP destab inactive, Runt-CBFb FRET inactive and RanGTP-Imp inh 37.
Screening O=C1CCNc2cc3ccccc3cc21 returned Runt-SMMHC FRET 75, Hck Nef HTS inactive, pCIP destab inactive, Runt-CBFb FRET inactive and RanGTP-Imp inh 38.
CC(C)CN(CCNC(=O)CN1N=C(c2ccc(Cl)cc2)CCC1=O)CC(C)C was read as DSG3 Ab inh inactive, pCIP destab inactive and RanGTP-Imp inh inactive.
CSCC[C@H](NC(=O)Cc1c(C)c2c(cc(C)c3c(C)coc32)oc1=O)C(=O)O was read as DSG3 Ab inh inactive, pCIP destab inactive and RanGTP-Imp inh inactive.
Screening O=C(NCCCc1ccccc1)c1cccc(NC(=O)C2CCCCC2)c1 returned DSG3 Ab inh inactive.
Screening COCCCn1c(C(=O)NC2CCCCC2C)cc2c(=O)n3cccc(C)c3nc21 (configuration not stated) returned DSG3 Ab inh inconclusive, pCIP destab inactive and RanGTP-Imp inh inactive.
For O=C(c1ccco1)N1N=C(c2ccccc2O)CC1c1cccs1 (configuration not stated) the results were DSG3 Ab inh inactive.
CNS(=O)(=O)c1cccc(C(=O)OCc2cc(=O)oc3c(C)c(O)ccc23)c1 was read as DSG3 Ab inh inactive, pCIP destab inactive and RanGTP-Imp inh inactive.
O=C(Nc1ccc(Br)cc1)c1cccc(N2C(=O)C3CCCCC3C2=O)c1 (configuration not stated) was read as DSG3 Ab inh inactive and pCIP destab inactive.
Screening Cc1ccccc1C(=O)NCC(=O)OC(C)C(=O)NCc1ccco1 (configuration not stated) returned DSG3 Ab inh inactive and RanGTP-Imp inh inactive.
Cc1ccc(C(=O)O)cc1-c1ccc(/C=C2/NC(=O)N(c3ccccc3)C2=O)o1 was read as DSG3 Ab inh inactive, Runt-SMMHC FRET inactive, Hck Nef HTS inactive, pCIP destab inactive, Runt-CBFb FRET inactive and RanGTP-Imp inh 20.
COc1ccc(N=N/C(=C\O)C(=O)c2cccs2)cc1 was read as DSG3 Ab inh inactive, Runt-SMMHC FRET inactive, Hck Nef HTS inactive, pCIP destab inactive, Runt-CBFb FRET inactive and RanGTP-Imp inh inactive.
`CCN1C(=O)[C@H]2[C@@H](c3ccc(-c4ccc5c(c4)OCO5)c(OC)c3)N[C@@](C)(C(=O)OC)[C@H]2C1=O` gave DSG3 Ab inh inactive.
For O=C(CSc1nnc(-c2ccccc2F)n1C1CC1)NCc1ccco1 the results were DSG3 Ab inh inactive.
`COC(=O)CNC(=O)COC(=O)/C=C/c1ccc2ccccc2n1` gave DSG3 Ab inh inactive, Runt-SMMHC FRET inactive, Hck Nef HTS inactive, pCIP destab inactive, Runt-CBFb FRET inactive and RanGTP-Imp inh 27.
O=S(=O)(Nc1ccc(N2CCCCC2)cc1)c1ccc(F)c(F)c1 was read as DSG3 Ab inh inactive, Runt-SMMHC FRET inactive, Hck Nef HTS inactive, pCIP destab inactive, Runt-CBFb FRET inactive and RanGTP-Imp inh inconclusive.
For N#C/C(=C\c1c(N2CCC(C(N)=O)CC2)nc2ccccn2c1=O)C(=O)NCc1ccco1 the results were DSG3 Ab inh inactive, Runt-SMMHC FRET 107, Hck Nef HTS inactive, pCIP destab inactive, Runt-CBFb FRET 128 and RanGTP-Imp inh inactive.
`COC(=O)N1CCc2c(sc(NC(=O)C3COc4ccccc4O3)c2C(N)=O)C1` (configuration not stated) gave DSG3 Ab inh inactive and RanGTP-Imp inh inactive.
`O=C(OCC(=O)C12CC3CC(CC(C3)C1)C2)c1ccccc1O` gave DSG3 Ab inh 69.9.
`Nc1c(C(=O)NCC2CCCO2)c2nc3ccccc3nc2n1/N=C/c1ccncc1` (configuration not stated) gave DSG3 Ab inh inactive.
Screening CC(C)(C)OC(=O)N1CCC[C@H]1C(=O)Nc1ccc(S(=O)(=O)C(F)F)cc1 returned DSG3 Ab inh inactive, pCIP destab inactive and RanGTP-Imp inh inactive.
COCCn1c(=N)c(S(=O)(=O)c2ccc(Br)cc2)cc2c(=O)n3ccccc3nc21 was read as DSG3 Ab inh inactive, pCIP destab inactive and RanGTP-Imp inh 119.
`CC1(C)SC2C(C(=O)O)N=C(Cc3ccccc3)N2C1C(=O)O` (configuration not stated) gave DSG3 Ab inh inactive.
COc1ccc(CC(=O)Oc2ccc(F)c(F)c2)cc1S(=O)(=O)N1CCOCC1 was read as DSG3 Ab inh inactive and RanGTP-Imp inh inactive.
CCc1ccc(NC(=O)CN(c2cc(C)cc(C)c2)S(=O)(=O)c2c(C)[nH]c(=O)[nH]c2=O)cc1 was read as DSG3 Ab inh inactive, pCIP destab inactive and RanGTP-Imp inh 21.
Cc1cc(C)c2c(N)c(C(=O)C(C)(C)C)sc2n1 was read as DSG3 Ab inh inactive, Runt-SMMHC FRET 92, Hck Nef HTS inactive, pCIP destab inactive, Runt-CBFb FRET 93 and RanGTP-Imp inh inactive.
Cc1ccc(C(=O)COC(=O)c2cc(=O)[nH]c3ccccc23)cc1C was read as DSG3 Ab inh inactive, Runt-SMMHC FRET inactive, Hck Nef HTS inactive, pCIP destab inactive, Runt-CBFb FRET inactive and RanGTP-Imp inh 37.
